According to paper PMC3226999 (Food chemistry, 2012):
“Also recorded” adds a separate entry of the source.

Experiments:
[1] = test system: caspase-3 and −7 activity in MDA-MB-231 cells; test: Caspase-Glo 3/7 luminometric assay in cells; type: cell-based, human; settings: for reduction of staurosporine-induced caspase-3/−7 activity: 1 μM staurosporine plus flavonoid 200, 100, 25 μM, 24 h (Figure 3B); for caspase-3 or −7 activity in treated cells versus DMSO control: 200 μM flavonoid or 1 μM staurosporine, 24 h (Figure 3A)
Summary of the method: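 MDA-MB-231 cells were grown in high-glucose DMEM with 10% BGS at 37 °C and 5% CO2. They were seeded at 0.5 × 10^4 cells/well, then treated after 24 h with test compound and/or staurosporine for 24 h. Alternatively, medium was replaced with 200 μM compound plus 1 μM staurosporine just before assay. Caspase-3/7 activity was read by Caspase-Glo 3/7 luminescence as fold activation over DMSO-treated cells (n=3, standard error of margin, t-test).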

[2] = test system: purified recombinant caspase-1, −3, and −7; test: Preliminary survey of inhibition of purified recombinant activated caspases; type: biochemical; settings: for inhibition of purified caspase-1, −3, or −7 activity: 200 μM, 100 μM, 50 μM flavonoid (Figure 4); for caspase specificity: among caspase-1, −3, −7
recombinant caspase-3 = biological target: T1, recombinant caspase-3 (Homo sapiens, UniProt P42574); type: biochemical
T1 sequence (P42574 29-175 limits assumed): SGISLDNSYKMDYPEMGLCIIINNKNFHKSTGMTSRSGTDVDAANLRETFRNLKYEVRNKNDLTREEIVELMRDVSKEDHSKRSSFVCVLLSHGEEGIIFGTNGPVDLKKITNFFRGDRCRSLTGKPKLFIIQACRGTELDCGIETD
T1 sequence (P42574 176-277 limits assumed): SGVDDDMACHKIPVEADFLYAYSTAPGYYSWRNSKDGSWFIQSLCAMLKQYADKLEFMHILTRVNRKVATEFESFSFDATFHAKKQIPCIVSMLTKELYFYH

| Structure (SMILES) | reduction of staurosporine-induced caspase-3/−7 activity [1] | caspase-3 or −7 activity in treated cells versus DMSO control [1] | inhibition of purified caspase-1, −3, or −7 activity [2] | type of caspase inhibition ([2]; Lineweaver-Burk plots, caspase-1, −3, −7) | caspase specificity [2] | IC50 (recombinant caspase-3) |
| --- | --- | --- | --- | --- | --- | --- |
| O=c1cc(-c2ccc(O)cc2)oc2cc(O)cc(O)c12 [Apigenin, apigenin] | reduction in activity was dose dependent | decrease in caspase-3 or −7 activity | did not exhibit strong dose-dependent inhibition |  |  |  |
| O.Oc1cc(O)c2c(c1)O[C@H](c1ccc(O)c(O)c1)[C@@H](O)C2 [Catechin, catechin] |  |  | did not exhibit strong dose-dependent inhibition |  |  |  |
| O=c1cc(-c2ccccc2)oc2cc(O)cc(O)c12 [Chrysin, chrysin] |  |  | did not exhibit strong dose-dependent inhibition |  |  |  |
| O=c1c(-c2ccc(O)cc2)coc2cc(O)ccc12 [Daidzein, daidzein] |  |  | did not exhibit strong dose-dependent inhibition; also recorded: unable to inhibit caspase activity |  |  |  |
| O=c1c(-c2ccc(O)cc2)coc2cc(O)cc(O)c12 [Genistein, genistein] |  |  | unable to inhibit caspase activity |  |  |  |
| O=c1c(O)c(-c2ccc(O)cc2)oc2cc(O)cc(O)c12 [Kaempferol, kaempferol] | reduction in activity was dose dependent | decrease in caspase-3 or −7 activity | significant, dose-dependent inhibition |  |  |  |
| O=c1cc(-c2ccc(O)c(O)c2)oc2cc(O)cc(O)c12 [Luteolin, luteolin] | reduction in activity was dose dependent | decrease in caspase-3 or −7 activity | significant, dose-dependent inhibition |  |  |  |
| O=c1c(O)c(-c2cc(O)c(O)c(O)c2)oc2cc(O)cc(O)c12 [Myricetin, myricetin] | able to reduce the staurosporine-induced activity |  | significant, dose-dependent inhibition; also recorded: one of the more potent inhibitors | competitive | specificity for caspase-1 | 25 µM |
| O=C1C[C@@H](c2ccc(O)cc2)Oc2cc(O)cc(O)c21 [Narigenin, naringenin] |  |  | did not exhibit strong dose-dependent inhibition |  |  |  |
| O=c1c(O)c(-c2ccc(O)c(O)c2)oc2cc(O)cc(O)c12 [Quercetin, quercetin] | able to reduce the staurosporine-induced activity | increase caspase-3 or −7 activity only slightly | significant, dose-dependent inhibition |  | specificity for caspase-3 |  |
| CN[C@@H]1C[C@H]2O[C@@](C)([C@@H]1OC)n1c3ccccc3c3c4c(c5c6ccccc6n2c5c31)C(=O)NC4 [Staurosporine, staurosporine, reference compound] |  | very strong caspase-3 or −7 activation |  |  |  |  |
